Source: ChEMBL document CHEMBL3774372, “Design, physico-chemical properties and biological evaluation of some new N-[(phenoxy)alkyl]- and N-{2-[2-(phenoxy)ethoxy]ethyl}aminoalkanols as anticonvulsant agents” (Bioorg Med Chem, 2016)
Active and inactive are the calls of the source. The calls are words filed in the database; no cut-off is given here.

Columns and labels:
[1] = tested on: Mus musculus; assay: Anticonvulsant activity in mouse assessed as protection against 6 Hz psychomotor seizure at 50 mg/kg, ip after 2 hrs; format: functional, organism-based
Outline: (§1)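 Suspension in 0.5% methylcellulose given ip to mice; corneal stimulation with 0.2 ms monopolar rectangular pulses at 6 Hz for 3 s from a constant current device, mice restrained then released to observation cage. Protected if normal exploratory behaviour resumed within 10 s of stimulation. Scored as protected/tested, 4 mice per group.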

[2] = tested on: Rattus norvegicus; assay: Anticonvulsant activity in pilocarpine-induced status epilepticus Sprague-Dawley rat model at 30 mg/kg, ip after 4 hrs during post stage 3 seizure; format: functional, organism-based
Outline: (§2)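 Rats given pilocarpine 50 mg/kg ip and observed to first convulsive seizure (Racine stage 3–5, time zero); test drug then given ip in 0.5% methylcellulose. Efficacy = halting further stage 3–5 convulsive seizures; scored protected/tested, time after first stage 3 seizure.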

[3] = tested on: Rattus norvegicus; assay: Anticonvulsant activity in pilocarpine-induced status epilepticus Sprague-Dawley rat model at 100 mg/kg, ip after 0.5 hrs during post stage 3 seizure; format: functional, organism-based; outline: as §2
[4] = tested on: Rattus norvegicus; assay: Anticonvulsant activity in pilocarpine-induced status epilepticus Sprague-Dawley rat model at 100 mg/kg, ip after 2 hrs during post stage 3 seizure; format: functional, organism-based; outline: as §2
[5] = target: D(1A) dopamine receptor (Homo sapiens) (UniProt P21728); assay: Displacement of [3H]SCH23390 from human recombinant Dopamine D1 receptor expressed in CHO cells at 10^-5 M; format: cell-based
Outline: (§3)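 Radioligand displacement screen with the test agent at a single 10^-5 M concentration; receptor source and radioligand per target as tabulated (recombinant human cell lines or rat cerebral cortex/urinary bladder).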

[6] = target: D(3) dopamine receptor (Homo sapiens) (UniProt P35462); assay: Displacement of [3H]methylspiperone from human recombinant Dopamine D3 receptor expressed in CHO cells at 10^-5 M; format: cell-based; outline: as §3
[7] = target: Substance-P receptor (Homo sapiens) (UniProt P25103); assay: Displacement of [125I]BH-SP from NK1 receptor in human U373MG cells at 10^-5 M; format: cell-based; conditions: U-373MG ATCC
Outline: (§4)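 Radioligand binding screen run at a single test concentration of 10^-5 M. Each target used its stated receptor source (human recombinant CHO or HEK-293 cells, endogenous cell lines, or rat tissue membranes) with the listed radioligand.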

[8] = target: Substance-K receptor (Homo sapiens) (UniProt P21452); assay: Displacement of [125I]NKA from human recombinant NK2 receptor expressed in CHO cells at 10^-5 M; format: cell-based; outline: as §4
[9] = target: 5-hydroxytryptamine receptor 2A (Homo sapiens) (UniProt P28223); assay: Displacement of [3H]ketanserin from human recombinant 5-HT2A receptor expressed in HEK293 cells at 10^-5 M; format: cell-based; outline: as §3
[10] = tested on: Vibrio harveyi; assay: Antimutagenic activity against Vibrio harveyi BB7 assessed as inhibition of NQNO-induced mutagenicity after 48 hrs; format: functional
Outline: (§5)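 V. harveyi cultures grown exponentially to A600 0.1 at 30 °C, exposed to test compound for 15 min, then to NQNO, and grown on to A600 0.3–0.4. 5 × 10⁶ cells plated on BOSS agar with neomycin (100, final). Neomycin-resistant colonies counted after 48 h at 30 °C. Result given as % inhibition of NQNO mutagenicity; three independent repeats.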

[11] = tested on: Vibrio harveyi; assay: Antimutagenic activity against Vibrio harveyi BB7X assessed as inhibition of NQNO-induced mutagenicity after 48 hrs; format: functional; outline: as §5
[12] = tested on: Vibrio harveyi; assay: Antimutagenic activity against Vibrio harveyi BB7M assessed as inhibition of NQNO-induced mutagenicity after 48 hrs; format: functional; outline: as §5
[13] = tested on: Mus musculus; assay: Initial plasma concentration in CD1 mouse at 1 mg/kg, iv measured up to 240 mins by LC/ESI-MS/MS; format: ADME, organism-based; conditions: in vivo, 4 h
[14] = Half life in CD1 mouse plasma at 1 mg/kg, iv measured up to 240 mins by LC/ESI-MS/MS analysis; format: ADME, organism-based
Outline: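 Male CD1 mice, fasted overnight, were dosed iv at 1 mg/kg. Under ketamine/xylazine, blood was collected at 0, 5, 15, 30, 60, 120 and 240 min, one sample per animal, four mice per time point. Plasma concentrations were measured by LC/ESI-MS/MS. Terminal t1/2 was taken as 0.693/kz, with kz from log-linear regression, using non-compartmental analysis.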

[15] = tested on: Mus musculus; assay: Cmax in CD1 mouse plasma at 12.92 mg/kg, ig measured up to 240 mins by LC/ESI-MS/MS analysis; format: ADME, organism-based; set-up: dose 12.92 mg/kg, route […]; conditions: in vivo, po, 4 h
[16] = tested on: Mus musculus; assay: AUMC (0 to infinity) in CD1 mouse plasma at 12.92 mg/kg, ig measured up to 240 mins by LC/ESI-MS/MS analysis; format: ADME, organism-based; conditions: in vivo, po, 4 h
[17] = Absolute bioavailability in CD1 mouse plasma at 12.92 mg/kg, ig measured up to 240 mins by LC/ESI-MS/MS analysis; format: ADME, organism-based; conditions: po
[18] = MRT in CD1 mouse plasma at 12.92 mg/kg, ip measured up to 240 mins by LC/ESI-MS/MS analysis; format: ADME, organism-based
[19] = tested on: Mus musculus; assay: AUC (0 to infinity) in CD1 mouse plasma at 12.92 mg/kg, ip measured up to 240 mins by LC/ESI-MS/MS analysis; format: ADME, organism-based; set-up: dose 12.92 mg/kg, route intraperitoneal, time infinity; conditions: in vivo, 4 h
[20] = Absolute bioavailability in CD1 mouse plasma at 12.92 mg/kg, ip measured up to 240 mins by LC/ESI-MS/MS analysis; format: ADME, organism-based
[21] = MRT in CD1 mouse brain at 1 mg/kg, iv measured up to 240 mins by LC/ESI-MS/MS analysis; format: ADME, organism-based
[22] = Cmax in CD1 mouse brain at 12.92 mg/kg, ip measured up to 240 mins by LC/ESI-MS/MS analysis; format: ADME, organism-based; set-up: dose 12.92 mg/kg, route intraperitoneal
[23] = Ratio of drug level in brain to plasma in CD1 mouse at 1 mg/kg, iv administered as single dose measured after 5 mins by LC/ESI-MS/MS analysis; format: ADME, organism-based; conditions: brain and plasma, read-out: BPR
[24] = tested on: Rattus norvegicus; assay: Anticonvulsant activity in rat assessed as protection against maximal electric shock-induced seizures at 30 mg/kg, po measured after 0.5 hrs; format: functional, organism-based
Outline: (§6)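 Rats dosed ip or orally as 0.5% methylcellulose suspension; maximal electroshock at listed time. Protection = abolition of hindlimb tonic extension; 4 rats per group, scored protected/tested.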

[25] = tested on: Rattus norvegicus; assay: Anticonvulsant activity in rat assessed as protection against maximal electric shock-induced seizures at 30 mg/kg, po measured after 1 hr; format: functional, organism-based; outline: as §6
[26] = tested on: Mus musculus; assay: Anticonvulsant activity in mouse assessed as protection against 6 Hz psychomotor seizure at 20 mg/kg, ip after 1 hr; format: functional, organism-based; outline: as §1
[27] = tested on: Mus musculus; assay: Anticonvulsant activity in mouse assessed as protection against 6 Hz psychomotor seizure at 40 mg/kg, ip after 0.5 hrs; format: functional, organism-based; outline: as §1
[28] = target: Adenosine receptor A1 (Homo sapiens) (UniProt P30542); assay: Displacement of [3H]DPCPX from human recombinant adenosine A1 receptor expressed in CHO cells at 10^-5 M; format: cell-based; outline: as §4
[29] = tested on: Rattus norvegicus; assay: Anticonvulsant activity in rat assessed as protection against maximal electric shock-induced seizures at 30 mg/kg, ip measured after 4 hrs; format: functional, organism-based; outline: as §6
[30] = target: Small conductance calcium-activated potassium channel (Rattus norvegicus) (UniProt P70604+P70606+P70605); assay: Displacement of [125I]apamin from rat cerebral cortex small conductance calcium-activated potassium channel at 10^-5 M; format: tissue-based; outline: as §4

Chain of Substance-P receptor (Homo sapiens) (P25103 whole entry): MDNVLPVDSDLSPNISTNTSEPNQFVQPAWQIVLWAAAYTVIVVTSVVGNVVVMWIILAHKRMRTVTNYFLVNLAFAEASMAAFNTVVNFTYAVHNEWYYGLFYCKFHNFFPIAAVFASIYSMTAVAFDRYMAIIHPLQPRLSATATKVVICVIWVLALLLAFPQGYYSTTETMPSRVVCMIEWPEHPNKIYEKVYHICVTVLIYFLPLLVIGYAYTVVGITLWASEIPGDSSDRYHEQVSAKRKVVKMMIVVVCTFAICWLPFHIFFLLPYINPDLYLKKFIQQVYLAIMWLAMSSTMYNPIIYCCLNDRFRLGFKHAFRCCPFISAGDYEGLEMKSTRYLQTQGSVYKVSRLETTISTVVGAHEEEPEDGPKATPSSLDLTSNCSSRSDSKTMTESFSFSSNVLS
Chain of D(3) dopamine receptor (Homo sapiens) (P35462 whole entry): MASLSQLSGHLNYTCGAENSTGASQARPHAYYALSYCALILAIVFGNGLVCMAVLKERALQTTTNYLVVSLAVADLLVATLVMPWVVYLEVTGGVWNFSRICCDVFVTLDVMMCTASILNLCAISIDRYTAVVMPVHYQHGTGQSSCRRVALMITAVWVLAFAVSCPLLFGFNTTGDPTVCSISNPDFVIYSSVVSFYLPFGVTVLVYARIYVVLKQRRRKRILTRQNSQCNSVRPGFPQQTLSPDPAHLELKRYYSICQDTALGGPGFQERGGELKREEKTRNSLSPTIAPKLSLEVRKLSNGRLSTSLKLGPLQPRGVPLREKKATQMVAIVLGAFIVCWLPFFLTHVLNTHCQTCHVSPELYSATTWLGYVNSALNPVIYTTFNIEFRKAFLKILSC
Chain of D(1A) dopamine receptor (Homo sapiens) (P21728 whole entry): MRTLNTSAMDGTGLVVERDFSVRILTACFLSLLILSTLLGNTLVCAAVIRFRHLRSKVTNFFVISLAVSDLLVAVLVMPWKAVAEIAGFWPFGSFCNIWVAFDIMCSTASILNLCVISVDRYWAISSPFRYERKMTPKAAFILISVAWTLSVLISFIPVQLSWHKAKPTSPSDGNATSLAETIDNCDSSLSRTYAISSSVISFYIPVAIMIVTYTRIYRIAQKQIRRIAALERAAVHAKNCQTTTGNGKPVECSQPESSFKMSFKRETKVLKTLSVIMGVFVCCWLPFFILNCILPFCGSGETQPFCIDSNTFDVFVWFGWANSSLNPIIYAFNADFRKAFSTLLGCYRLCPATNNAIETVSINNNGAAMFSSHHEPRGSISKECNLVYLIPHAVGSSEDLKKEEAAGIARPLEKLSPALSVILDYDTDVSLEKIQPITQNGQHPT
Chain of Substance-K receptor (Homo sapiens) (P21452 whole entry): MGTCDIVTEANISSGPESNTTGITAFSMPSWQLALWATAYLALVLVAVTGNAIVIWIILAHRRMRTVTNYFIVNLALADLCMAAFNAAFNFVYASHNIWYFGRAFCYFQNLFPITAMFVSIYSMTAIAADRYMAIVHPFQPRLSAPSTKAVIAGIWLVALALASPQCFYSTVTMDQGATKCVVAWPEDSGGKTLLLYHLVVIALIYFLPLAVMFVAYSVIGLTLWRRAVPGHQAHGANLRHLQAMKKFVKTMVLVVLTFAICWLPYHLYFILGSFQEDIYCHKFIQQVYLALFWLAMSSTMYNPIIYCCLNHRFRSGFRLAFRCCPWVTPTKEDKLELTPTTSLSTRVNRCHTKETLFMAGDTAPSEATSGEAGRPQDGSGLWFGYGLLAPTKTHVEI
Chain of 5-hydroxytryptamine receptor 2A (Homo sapiens) (P28223 whole entry): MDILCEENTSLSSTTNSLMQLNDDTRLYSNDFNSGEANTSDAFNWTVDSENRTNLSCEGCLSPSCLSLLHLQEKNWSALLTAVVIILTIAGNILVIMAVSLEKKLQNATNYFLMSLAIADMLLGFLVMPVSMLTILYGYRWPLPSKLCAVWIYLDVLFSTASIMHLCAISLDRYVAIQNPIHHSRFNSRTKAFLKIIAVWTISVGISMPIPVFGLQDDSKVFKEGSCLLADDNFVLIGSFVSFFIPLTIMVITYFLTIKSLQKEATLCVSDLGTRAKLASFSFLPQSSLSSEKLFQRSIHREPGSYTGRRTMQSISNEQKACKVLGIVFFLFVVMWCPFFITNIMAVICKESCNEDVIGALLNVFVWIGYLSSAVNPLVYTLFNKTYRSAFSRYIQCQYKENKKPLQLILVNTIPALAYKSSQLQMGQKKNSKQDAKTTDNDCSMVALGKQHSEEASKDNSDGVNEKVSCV
Chain of Adenosine receptor A1 (Homo sapiens) (P30542 whole entry): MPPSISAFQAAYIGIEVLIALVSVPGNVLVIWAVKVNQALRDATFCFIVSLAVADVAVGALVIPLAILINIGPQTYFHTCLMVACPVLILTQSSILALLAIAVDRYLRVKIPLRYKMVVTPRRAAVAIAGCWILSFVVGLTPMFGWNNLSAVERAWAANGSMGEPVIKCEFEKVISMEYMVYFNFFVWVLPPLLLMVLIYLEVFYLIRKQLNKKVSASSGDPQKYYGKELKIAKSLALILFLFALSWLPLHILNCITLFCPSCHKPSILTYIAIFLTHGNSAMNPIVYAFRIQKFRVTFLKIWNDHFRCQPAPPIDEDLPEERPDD

SMILES: Cc1cccc(C)c1OCCOCCN[C@H](C)CO
- Activity [1]: inactive
- Activity [2]: inactive
- Activity [3]: inactive
- Activity [4]: inactive
- inhibition [5]: 12.4%
- inhibition [6]: 44.1%
- inhibition [7]: 17.3%
- inhibition [8]: 2.2%
- inhibition [9]: 22.6%

SMILES: Cc1cccc(C)c1OCCOCCN[C@H](C)CO.Cl
- inhibition (INH) [10]: 75%
- inhibition (INH) [11]: 7%
- inhibition (INH) [12]: 69%
- C0 [13]: 2.21 µg/mL
- half-life [14]: 51.5 min
- Cmax [15]: 0.95 µg/mL
- AUMC [16]: 266 ng·h²/mL
- bioavailability [17]: 2.98%
- MRT [18]: 85.2 min
- AUC [19]: 0.903 µg·h/mL
- bioavailability [20]: 6.78%
- MRT [21]: 50.1 min
- Cmax [22]: 2.36 µg/mL
- Kp at 5 min [23]: 5.27

SMILES: Cc1cccc(C)c1OCCOCCN[C@@H](C)CO
- Activity [24]: inactive
- Activity [25]: inactive
- Activity [26]: inactive
- Activity [27]: Active
- Activity [2]: inactive
- inhibition [28]: -6.9%
- Activity [29]: inactive
- inhibition [5]: 16.2%
- inhibition [6]: 57.4%
- inhibition [7]: 51.7%
- inhibition [8]: 41.2%
- inhibition [9]: 32.1%
- inhibition [30]: -0.9%
